ChEMBL document CHEMBL5303300, “EUbOPEN Chemogenomics Library - Multiplex” (2023)
Where “and” joins values, the source holds several entries; their conditions need not be identical. Identical values can stand only once.

How the values were obtained:
HEK-293T = assay: Multiplex assay against HEK293T; format: toxicity, cell-based; settings: human, number of replicates 2
Procedure, shortened: (§1)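 Phenotypes for tubulin, mitochondrial mass and membrane permeability are expressed as per cents of healthy-nucleus cells. Cells were stained live at seeding with Hoechst33342, BioTracker Green Microtubule Cytoskeleton Dye, MitoTracker Red and Annexin V Alexa Fluor 680, then imaged after compound addition on a CQ1 microscope at 37°C and 5% CO2. Machine-learning gating in CellPathfinder separated Hoechst high-intensity objects from normal cells, divided normal cells by nuclear state (healthy, pyknosed, fragmented) and divided pyknosed cells into mitotic or apoptotic.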

U2OS = assay: Multiplex assay against U2OS; format: toxicity, cell-based; settings: human, number of replicates 2; procedure, shortened: as §1
[1] = 24 h, 1 µM, compound concentration 1 uM
[2] = 24 h, 10 µM, compound concentration 10 uM
[3] = 48 h, 1 µM, compound concentration 1 uM
[4] = 48 h, 10 µM, compound concentration 10 uM
[5] = 12 h, 1 µM, compound concentration 1 uM
[6] = 12 h, 10 µM, compound concentration 10 uM

CC(C)c1cc(-c2ccc(F)c3ccccc23)nc(N)n1
Population Hoechst High Intensity Objects (%) (HEK-293T; [1]): 7% and 9% | Population Membrane Permeable-Phenotype (%) (HEK-293T; [1]): 2% and 3% | Population Mitochondria Different-Phenotype (%) (HEK-293T; [1]): 4% and 5% | Population Mitotic Cells (%) (HEK-293T; [1]): 50% and 63% | Population Normal (%) (HEK-293T; [1]): 92% and 90% | Population Pyknosed Nuclei (%) (HEK-293T; [1]): 5% and 6% | Population Tubulin-Different-Phenotype (%) (HEK-293T; [1]): 34% and 35% | Total Cell Count (HEK-293T; [1]): 1247 and 898 | Population Apoptotic (%) (HEK-293T; [2]): 41% and 43% | Population Fragmented Nuclei (%) (HEK-293T; [2]): 7% and 6% | Population Healthy Nuclei (%) (HEK-293T; [2]): 84% and 82% | Population Hoechst High Intensity Objects (%) (HEK-293T; [2]): 7% and 6% | Population Membrane Permeable-Phenotype (%) (HEK-293T; [2]): 2% and 1% | Population Mitochondria Different-Phenotype (%) (HEK-293T; [2]): 14% and 12% | Population Mitotic Cells (%) (HEK-293T; [2]): 58% and 56% | Population Normal (%) (HEK-293T; [2]): 92% and 93% | Population Pyknosed Nuclei (%) (HEK-293T; [2]): 8% and 10% | Population Tubulin-Different-Phenotype (%) (HEK-293T; [2]): 46% and 42% | Total Cell Count (HEK-293T; [2]): 675 and 625 | Population Apoptotic (%) (HEK-293T; [3]): 10% and 18% | Population Fragmented Nuclei (%) (HEK-293T; [3]): 16% and 10% | Population Healthy Nuclei (%) (HEK-293T; [3]): 81% and 85% | Population Hoechst High Intensity Objects (%) (HEK-293T; [3]): 9% and 10% | Population Membrane Permeable-Phenotype (%) (HEK-293T; [3]): 5% | Population Mitochondria Different-Phenotype (%) (HEK-293T; [3]): 0% and 1% | Population Mitotic Cells (%) (HEK-293T; [3]): 90% and 81% | Population Normal (%) (HEK-293T; [3]): 90% and 89% | Population Pyknosed Nuclei (%) (HEK-293T; [3]): 2% and 4% | Population Tubulin-Different-Phenotype (%) (HEK-293T; [3]): 17% and 23% | Total Cell Count (HEK-293T; [3]): 3182 and 1908 | Population Apoptotic (%) (HEK-293T; [4]): 20% and 37% | Population Fragmented Nuclei (%) (HEK-293T; [4]): 14% and 10% | Population Healthy Nuclei (%) (HEK-293T; [4]): 81% and 86% | Population Hoechst High Intensity Objects (%) (HEK-293T; [4]): 8% and 7% | Population Membrane Permeable-Phenotype (%) (HEK-293T; [4]): 6% and 2% | Population Mitochondria Different-Phenotype (%) (HEK-293T; [4]): 2% and 3% | Population Mitotic Cells (%) (HEK-293T; [4]): 80% and 62% | Population Normal (%) (HEK-293T; [4]): 91% and 92% | Population Pyknosed Nuclei (%) (HEK-293T; [4]): 3% and 2% | Population Tubulin-Different-Phenotype (%) (HEK-293T; [4]): 26% and 24% | Total Cell Count (HEK-293T; [4]): 1507 and 1327 | Population Apoptotic (%) (U2OS; [5]): 35% and 50% | Population Fragmented Nuclei (%) (U2OS; [5]): 2% and 12% | Population Healthy Nuclei (%) (U2OS; [5]): 88% and 81% | Population Hoechst High Intensity Objects (%) (U2OS; [5]): 0% | Population Membrane Permeable-Phenotype (%) (U2OS; [5]): 1% and 7% | Population Mitochondria Different-Phenotype (%) (U2OS; [5]): 0% | Population Mitotic Cells (%) (U2OS; [5]): 65% and 50% | Population Normal (%) (U2OS; [5]): 100% | Population Pyknosed Nuclei (%) (U2OS; [5]): 8% and 6% | Population Tubulin-Different-Phenotype (%) (U2OS; [5]): 88% and 44% | Population Apoptotic (%) (U2OS; [6]): 66% and 52% | Population Healthy Nuclei (%) (U2OS; [6]): 52% and 84% | Population Hoechst High Intensity Objects (%) (U2OS; [6]): 0% | Population Mitotic Cells (%) (U2OS; [6]): 33% and 48% | Population Normal (%) (U2OS; [6]): 100% | Population Pyknosed Nuclei (%) (U2OS; [6]): 15% and 10% | Population Tubulin-Different-Phenotype (%) (U2OS; [6]): 80% and 71% | Population Fragmented Nuclei (%) (U2OS; [1]): 3% and 8% | Population Healthy Nuclei (%) (U2OS; [1]): 86% and 82% | Population Hoechst High Intensity Objects (%) (U2OS; [1]): 0% | Population Membrane Permeable-Phenotype (%) (U2OS; [1]): 0% and 7% | Population Mitochondria Different-Phenotype (%) (U2OS; [1]): 0% | Population Mitotic Cells (%) (U2OS; [1]): 47% and 100% | Population Normal (%) (U2OS; [1]): 100% | Population Pyknosed Nuclei (%) (U2OS; [1]): 9% and 10% | Population Tubulin-Different-Phenotype (%) (U2OS; [1]): 89% and 41% | Population Apoptotic (%) (U2OS; [2]): 100% and 65% | Population Healthy Nuclei (%) (U2OS; [2]): 58% and 86% | Population Hoechst High Intensity Objects (%) (U2OS; [2]): 0% | Population Membrane Permeable-Phenotype (%) (U2OS; [2]): 11% and 3% | Population Mitochondria Different-Phenotype (%) (U2OS; [2]): 11% and 1% | Population Normal (%) (U2OS; [2]): 100% | Population Pyknosed Nuclei (%) (U2OS; [2]): 6% and 8% | Population Tubulin-Different-Phenotype (%) (U2OS; [2]): 55% and 72% | Population Fragmented Nuclei (%) (U2OS; [3]): 13% and 3% | Population Healthy Nuclei (%) (U2OS; [3]): 83% and 90% | Population Hoechst High Intensity Objects (%) (U2OS; [3]): 0% | Population Membrane Permeable-Phenotype (%) (U2OS; [3]): 1% and 2% | Population Mitochondria Different-Phenotype (%) (U2OS; [3]): 1% and 0% | Population Mitotic Cells (%) (U2OS; [3]): 100% and 60% | Population Normal (%) (U2OS; [3]): 100% | Population Pyknosed Nuclei (%) (U2OS; [3]): 2% and 6% | Population Tubulin-Different-Phenotype (%) (U2OS; [3]): 57% and 93% | Population Apoptotic (%) (U2OS; [4]): 83% and 59% | Population Healthy Nuclei (%) (U2OS; [4]): 62% and 90% | Population Hoechst High Intensity Objects (%) (U2OS; [4]): 0% | Population Mitotic Cells (%) (U2OS; [4]): 16% and 40% | Population Normal (%) (U2OS; [4]): 100% | Population Tubulin-Different-Phenotype (%) (U2OS; [4]): 60% and 84%
